Test results taken from article PMC11830134 (BioImpacts : BI, 2023).
Values joined by “and” are separate entries in the source; they are usually repeats but may differ in a detail not shown here. Equal values may be shown once.

How the values were obtained:
[1] = Ex-vivo skin permeation, Franz diffusion cells; assay type: in vitro ADME, Sprague-Dawley rats; settings: for Residual drug in the donor phase / Flux / Permeated drug through the skin: rat skin, mean ± SD, n=3; for Residual drug in the donor phase: after 48h; for Flux / Permeated drug through the skin: saturated solution donor; for Flux: 37 °C; for Flux / Unrecovered/ trapped drug: 48h; for Permeated drug through the skin: over 48h; for Unrecovered/ trapped drug: total applied minus permeated and donor-recovered amounts
In short: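 Full-thickness abdominal skin from ~8-week male Sprague-Dawley rats (220-250 g), taken after isoflurane anaesthesia, mounted in upright Franz cells (2.0 cm2). Donor: peptide at saturated solubility, set from predicted logS. Receptor: 5 mL 10% (v/v) hydroethanolic solution, 37±0.5 °C, 300 rpm, 48 h. 1 mL sampled at 1-48 h with replacement, stored -20 °C, quantified by ESI-MS flow injection. Flux from permeated amount versus time.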

[2] = Short-term stability of aqueous solutions; assay type: physicochemical; settings: aqueous solutions at −20, 4, 25 and 37 °C, compared with fresh samples
In short: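 Test peptide aqueous solutions at set concentrations, held at −20, 4, 25 and 37 °C for 72 h. Then quantified by ESI triple-quad MS in flow-injection mode (direct infusion from autosampler). Expressed relative to fresh samples of the same initial concentration.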

[3] = equilibrium zone, water; cited from earlier work
[4] = cited from earlier work
[5] = Surface tension and critical micelle concentration, Du Noüy ring method; assay type: physicochemical; settings: aqueous, 25±0.5 °C; mean ± SD, n=3
In short: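 Aqueous solutions freshly made at twice the predicted solubility as starting concentration. Du Noüy platinum ring force tensiometer, 25±0.5 °C; ring fully immersed, then slowly lifted, and force at detachment converted to surface tension. Static-zone surface tension compared with deionized water. Triplicate measurements.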

[6] = cited from earlier work; remark: listed apart in the source

| Compound | Residual drug in the donor phase [1] | Flux [1] [µg/cm^2 /h] | Permeated drug through the skin [1] | stability range in the aqueous medium after 72 hours [2] | CMC [5] [mg/L] | Unrecovered/ trapped drug [1] | experimental surface tension [3] [mN/m] | logP [4] | accumulation in the epidermis [6] [%] |
| --- | --- | --- | --- | --- | --- | --- | --- | --- | --- |
| lysine-threonine-threonine-lysine-serine [KTTKS] |  |  |  |  |  |  | 69.00±2.7 | -3.54 |  |
| CCCCCCCCCC(=O)N[C@@H](CCCCN)C(=O)N[C@H](C(=O)O)[C@@H](C)O [Compound C10-KT] | 55.23±3.377% | 0.032±0.009 | 2.3% and 2.314±1.087% | 96.6-103.7% | 42.24 ± 0.06 | ≈42% |  |  |  |
| CCCCCCCC(=O)N[C@@H](CCCCN)C(=O)N[C@H](C(=O)O)[C@@H](C)O [Compound C8-KT] | 21.29±3.851% | 1.084±0.085 | 33.2% and 33.24±9.562% | 98.9-101.6% | 194.95 ± 0.05 | ≈ 34% |  |  |  |
| Pal-KTTKS |  |  |  |  |  |  | 50.3±0.40 | 3.72 | 48 |

Now from value to compound, other results behind:

| Residual drug in the donor phase [1] | Flux [1] [µg/cm^2 /h] | Permeated drug through the skin [1] | stability range in the aqueous medium after 72 hours [2] | CMC [5] [mg/L] | Unrecovered/ trapped drug [1] | Compound | experimental surface tension [3] [mN/m] | logP [4] | accumulation in the epidermis [6] [%] |
| --- | --- | --- | --- | --- | --- | --- | --- | --- | --- |
| 97.7% and 97.73±1.688% | 0.003±0.000 | 0.004% and 0.004±0.001% | 99.7-100.3% |  |  | C[C@@H](O)[C@H](NC(=O)[C@@H](N)CCCCN)C(=O)O [KT, lysine-threonine, reference compound] |  |  |  |
| 21.49±7.454% | 0.016±0.006 | 0.5% and 0.499±0.070% | 96.2-101.8% | 15.31 ± 0.05 | ≈78% | CCCCCCCCCCCC(=O)N[C@@H](CCCCN)C(=O)N[C@H](C(=O)O)[C@@H](C)O [Compound C12-KT] |  |  |  |
| 4.197±1.308% | 0.001±0.000 | 2.6% and 2.628±0.368% | 93.2-104.2% | 1.89 ± 0.44 | ≈93% | CCCCCCCCCCCCCCCC(=O)N[C@@H](CCCCN)C(=O)N[C@H](C(=O)O)[C@@H](C)O [Compound C16-KT, reference compound] |  |  |  |
